As usually defined, the IC50 is the concentration that inhibits the measured activity by half. A lower IC50 goes with greater potency. A word on the Emax: it is the maximal effect, on the per cent scale that the assay sets. The EC50 is the concentration at which the effect is half-maximal. Broadly, the logD is lipophilicity at a set pH, counting ionised and neutral species. Low values mean lower lipophilicity, high ones higher lipophilicity.

One data set addresses Cannabinoid receptor 2 (Homo sapiens, UniProt P34972). Put plainly: Displacement of [3H]-CP55,940 from human CB2 receptor expressed in Sf9 cell membranes by scintillation counting analysis. The method in brief: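 Membranes from Sf9 cells expressing cloned hCB2 (baculovirus) in 50 mM Tris, 2.5 mM EDTA, 5 mM MgCl2, 0.5 mg/mL fatty-acid-free BSA, pH 7.4. 60 min at rt, GF/B filtration, scintillation counting. 10-point curves; IC50 mean of three independent experiments.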
(In general: Displacement assays read how much labelled ligand stays bound in the presence of the test substance.)

Data set [1] concerns the target T1, Cannabinoid receptor 1 (Homo sapiens, UniProt P21554). Put plainly: Agonist activity at human CB1 receptor expressed in HEK293S cell membranes after 1 hr by GTPgamma[35S] binding assay relative to WIN 55,212-2. The procedure, abridged:
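HEK293S membranes with cloned human CB1 (5 µg protein/well) in Hepes buffer pH 7.4, 100 mM NaCl, 5 mM MgCl2, 1 mM EDTA, 0.1% BSA, 15 µM GDP final. GTPγ[35S] added to start, 1 h at rt, filtered, counted. Basal from 8 wells; maximum from 8 wells with 10 µM reference agonist. Emax expressed as % of that reference. 10-point curves; mean of three experiments.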
In general terms: Binding of GTPγS marks nucleotide exchange on a G protein.

Data set [2] addresses T1, Cannabinoid receptor 1. Put plainly: Agonist activity at human CB1 receptor expressed in HEK293S cell membranes after 1 hr by GTPgamma[35S] binding assay.
Data set [3] in a line: Lipophilicity, log D of the compound. As to conditions: octanol/water.
For data set [4], the target named is T1, Cannabinoid receptor 1. Put plainly: Displacement of [3H]-CP55,940 from human CB1 receptor expressed in HEK293S cell membranes by scintillation counting analysis.

Cannabinoid receptor 2, sequence (P34972 whole entry): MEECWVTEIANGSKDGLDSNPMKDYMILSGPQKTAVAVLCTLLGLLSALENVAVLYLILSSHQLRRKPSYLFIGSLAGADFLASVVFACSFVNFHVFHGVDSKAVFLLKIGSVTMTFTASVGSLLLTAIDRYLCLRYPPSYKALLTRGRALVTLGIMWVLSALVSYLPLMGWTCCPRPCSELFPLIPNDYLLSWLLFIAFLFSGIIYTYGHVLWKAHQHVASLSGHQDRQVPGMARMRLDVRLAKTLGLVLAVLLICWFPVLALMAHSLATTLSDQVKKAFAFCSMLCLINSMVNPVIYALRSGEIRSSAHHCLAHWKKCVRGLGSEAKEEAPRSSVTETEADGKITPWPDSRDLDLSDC
T1 sequence (P21554 whole entry): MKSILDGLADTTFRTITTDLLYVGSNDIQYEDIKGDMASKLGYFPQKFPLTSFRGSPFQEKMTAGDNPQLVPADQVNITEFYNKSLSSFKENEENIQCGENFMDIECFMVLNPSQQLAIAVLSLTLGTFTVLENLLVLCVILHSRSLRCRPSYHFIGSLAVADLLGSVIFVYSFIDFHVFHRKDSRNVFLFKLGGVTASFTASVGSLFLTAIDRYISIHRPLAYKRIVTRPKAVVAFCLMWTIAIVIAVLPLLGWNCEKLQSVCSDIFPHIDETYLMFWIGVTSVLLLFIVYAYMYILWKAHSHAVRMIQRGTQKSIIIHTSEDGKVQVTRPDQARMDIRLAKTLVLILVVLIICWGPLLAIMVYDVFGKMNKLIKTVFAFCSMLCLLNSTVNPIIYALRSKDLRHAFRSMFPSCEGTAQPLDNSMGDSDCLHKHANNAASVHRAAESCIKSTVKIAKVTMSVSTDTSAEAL

Consider `COCc1ccc(C(=O)Nc2cccnc2C(=O)NCC2CCC2)c2ccccc12`, for which the IC50 on Cannabinoid receptor 2 turned out to be 0.019 µM. The molecule also displayed an Emax at Cannabinoid receptor 1 [1] of 110%. At Cannabinoid receptor 1 [2], this molecule showed an EC50 of 0.0059 µM.
For `O=C(NCC1CCC1)c1ncccc1NC(=O)c1ccc(Cn2ccnc2)c2ccccc12` the same measures were 0.33 µM, 100% and 0.04 µM.
In data set [3], `O=C(NCC1CCC1)c1nc(OCCOCCO)ccc1NC(=O)c1ccnc2ccccc12` had a logD of 4.1. Besides, the concentration for half-maximal inhibition (IC50) at Cannabinoid receptor 2 was 1.2 µM; at Cannabinoid receptor 1 [4], 10 µM. Besides, the Emax at Cannabinoid receptor 1 [1] worked out at 130%. The same molecule returned an EC50 on Cannabinoid receptor 1 [2] of 0.014 µM.
In data set [3], `O=C(NCC1CCCCC1)c1ccncc1NC(=O)c1cccc2ccccc12` displayed a logD of 5.5. The IC50 on Cannabinoid receptor 2 was more than 8.9 µM; on Cannabinoid receptor 1 [4], 3.6 µM.
For `O=C(Nc1cccnc1C(=O)NCC1CCOCC1)c1ccc2ncsc2c1` the same measures were 3.5, more than 10 µM and more than 6.7 µM.
The molecule `O=C(NCC1CCC1)c1ncccc1NC(=O)c1ccc(Cn2cccc2)c2ccccc12` gave an IC50 at Cannabinoid receptor 2 of 0.34 µM. In addition, the Emax on Cannabinoid receptor 1 [1] was 82%. At Cannabinoid receptor 1 [2], this molecule displayed an EC50 of 0.17 µM.
With `O=C(NCC1CCCCC1)c1cccnc1NC(=O)c1cccc2ccccc12`, in data set [3], the logD is 4.7. In addition, the IC50 on Cannabinoid receptor 2 and on Cannabinoid receptor 1 [4] was more than 10 µM throughout.
Regarding `O=C(NCC1CCC1)c1ncccc1NC(=O)c1cccc2ccccc12`, the IC50 stood at 0.026 µM on Cannabinoid receptor 2 and 0.0061 µM on Cannabinoid receptor 1 [4]. At Cannabinoid receptor 1 [1], the Emax is 110%. A half-maximal effect at Cannabinoid receptor 1 [2] (EC50) was put at 0.023 µM.
As to `O=C(NCC1CCOCC1)c1ncccc1NC(=O)c1ccc(C(=O)O)c2ccccc12`, the IC50 was more than 10 µM on Cannabinoid receptor 2 and more than 10000 µM on Cannabinoid receptor 1 [4].
As for `O=C(NCC1CCCCC1)c1nccnc1NC(=O)c1cccc2ccccc12`, the IC50 at Cannabinoid receptor 2 came to 1.4 µM; on Cannabinoid receptor 1 [4] it was 0.091 µM. In addition, on Cannabinoid receptor 1 [1], the Emax turned out to be 120%. The same molecule showed an EC50 at Cannabinoid receptor 1 [2] of 0.48 µM.
Molecule `O=C(NCC1CCC1)c1ncccc1NC(=O)c1cccc2cnccc12` came in with a pH-dependent lipophilicity (logD) in data set [3] of 5.1. Besides, the IC50 at Cannabinoid receptor 2 came to 0.038 µM; on Cannabinoid receptor 1 [4], 0.22 µM.
For `O=C(Nc1cccnc1C(=O)NCC1CCOCC1)c1cccc2c1OCCO2` the same measures were 3.8, 5.7 µM and 1.2 µM.
The matching figures for `O=C(NCC1CCC1)c1ncccc1NC(=O)c1cccc2cccnc12`: 5.5, 0.36 µM and 0.32 µM.
At Cannabinoid receptor 1 [4], `CS(=O)(=O)Cc1ccc(C(=O)Nc2cccnc2C(=O)NCC2CCC2)c2ccccc12` came in with an IC50 of 240 µM. For the same molecule, the Emax at Cannabinoid receptor 1 [1] was 77%. In addition, the EC50 at Cannabinoid receptor 1 [2] worked out at 0.26 µM.
Molecule `C[S+]([O-])Cc1ccc(C(=O)Nc2nccnc2C(=O)NCC2CCC2)c2ccccc12` (single isomer, unassigned) gave an Emax at Cannabinoid receptor 1 [1] of 110%.
On Cannabinoid receptor 1 [1], `C[S+]([O-])Cc1ccc(C(=O)Nc2nccnc2C(=O)NCC2CCC2)c2ccccc12` (stereo in doubt; 18f) yielded an Emax of 120%.
In the case of `O=C(NCC1CCC1)c1ncccc1NC(=O)c1ccnc2ccccc12`, the IC50 on Cannabinoid receptor 2 worked out at 0.082 µM; at Cannabinoid receptor 1 [4] it was 0.028 µM. In addition, the Emax at Cannabinoid receptor 1 [1] was 94%. The same molecule displayed an EC50 on Cannabinoid receptor 1 [2] of 0.079 µM.
In data set [3], `O=C(NCC1CCOCC1)c1ncccc1NC(=O)c1cccc2nccnc12` yielded a pH-dependent lipophilicity (logD) of 2.5. In addition, the IC50 was more than 10 µM on Cannabinoid receptor 2 and more than 9.9 µM on Cannabinoid receptor 1 [4].
With `O=C(NCC1CCCCC1)c1cnccc1NC(=O)c1cccc2ccccc12`, the logD in data set [3] is 6.1. Moreover, the IC50 turned out to be 9 µM at Cannabinoid receptor 2 and 1.4 µM at Cannabinoid receptor 1 [4].
On to `CN(C)Cc1ccc(C(=O)Nc2cccnc2C(=O)NCC2CCC2)c2ccccc12`, for which, at Cannabinoid receptor 2, the IC50 was 0.19 µM. For the same molecule, at Cannabinoid receptor 1 [1], the Emax was 100%. Besides, at Cannabinoid receptor 1 [2], it took 0.18 µM to reach a half-maximal effect (EC50).
On to `C[S+]([O-])Cc1ccc(C(=O)Nc2cccnc2C(=O)NCC2CCC2)c2ccccc12` (centres undefined), for which the logD in data set [3] was determined as 4.6. The IC50 at Cannabinoid receptor 1 [4] was 7 µM. This molecule also displayed an Emax at Cannabinoid receptor 1 [1] of 110%. The molecule further returned an EC50 on Cannabinoid receptor 1 [2] of 0.0059 µM.

These data come from ChEMBL document CHEMBL2311293, “Discovery of agonists of cannabinoid receptor 1 with restricted central nervous system penetration aimed for treatment of gastroesophageal reflux disease” (J Med Chem, 2013).
